{
  "source": "ChEMBL document CHEMBL1125710",
  "about": "“Structure/activity and molecular modeling studies of the lophotoxin family of irreversible nicotinic receptor antagonists” (J Med Chem, 1991)",
  "note": "Several values for one entry are separate records, joined by “and”; a condition that tells them apart may be missing. Identical values can stand only once. Activity calls are given as the source filed them. The rule behind the calls is not given here.",
  "data": [
    {"biological_target": "T1, Acetylcholine receptor (Torpedo californica, UniProt P02710+P02712+P02714+P02718)", "T1 sequence (P02710 whole entry)": "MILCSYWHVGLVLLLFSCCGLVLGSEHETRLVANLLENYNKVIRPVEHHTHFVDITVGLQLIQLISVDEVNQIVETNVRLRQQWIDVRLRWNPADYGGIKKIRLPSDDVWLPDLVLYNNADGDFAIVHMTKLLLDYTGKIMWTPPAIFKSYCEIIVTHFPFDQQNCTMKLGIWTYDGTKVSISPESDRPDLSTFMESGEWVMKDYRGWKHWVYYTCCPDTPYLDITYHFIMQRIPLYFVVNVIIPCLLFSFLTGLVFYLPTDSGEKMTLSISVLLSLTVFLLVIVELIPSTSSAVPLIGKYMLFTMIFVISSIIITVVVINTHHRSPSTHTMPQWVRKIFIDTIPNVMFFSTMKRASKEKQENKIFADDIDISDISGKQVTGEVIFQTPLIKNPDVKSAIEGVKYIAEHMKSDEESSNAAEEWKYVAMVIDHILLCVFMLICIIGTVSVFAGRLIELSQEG", "T1 sequence (P02712 whole entry)": "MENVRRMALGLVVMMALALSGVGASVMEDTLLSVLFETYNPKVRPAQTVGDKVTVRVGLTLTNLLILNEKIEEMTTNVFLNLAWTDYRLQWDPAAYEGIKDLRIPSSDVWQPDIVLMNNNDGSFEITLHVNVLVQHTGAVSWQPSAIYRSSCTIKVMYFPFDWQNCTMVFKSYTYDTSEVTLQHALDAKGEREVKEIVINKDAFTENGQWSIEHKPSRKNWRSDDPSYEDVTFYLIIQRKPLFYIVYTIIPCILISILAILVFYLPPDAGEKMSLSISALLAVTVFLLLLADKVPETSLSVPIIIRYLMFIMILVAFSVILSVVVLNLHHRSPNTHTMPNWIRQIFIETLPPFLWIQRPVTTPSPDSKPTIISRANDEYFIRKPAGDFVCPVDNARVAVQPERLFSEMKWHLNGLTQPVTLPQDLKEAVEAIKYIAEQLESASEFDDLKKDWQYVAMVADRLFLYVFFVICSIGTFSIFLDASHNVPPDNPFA", "T1 sequence (P02718 whole entry)": "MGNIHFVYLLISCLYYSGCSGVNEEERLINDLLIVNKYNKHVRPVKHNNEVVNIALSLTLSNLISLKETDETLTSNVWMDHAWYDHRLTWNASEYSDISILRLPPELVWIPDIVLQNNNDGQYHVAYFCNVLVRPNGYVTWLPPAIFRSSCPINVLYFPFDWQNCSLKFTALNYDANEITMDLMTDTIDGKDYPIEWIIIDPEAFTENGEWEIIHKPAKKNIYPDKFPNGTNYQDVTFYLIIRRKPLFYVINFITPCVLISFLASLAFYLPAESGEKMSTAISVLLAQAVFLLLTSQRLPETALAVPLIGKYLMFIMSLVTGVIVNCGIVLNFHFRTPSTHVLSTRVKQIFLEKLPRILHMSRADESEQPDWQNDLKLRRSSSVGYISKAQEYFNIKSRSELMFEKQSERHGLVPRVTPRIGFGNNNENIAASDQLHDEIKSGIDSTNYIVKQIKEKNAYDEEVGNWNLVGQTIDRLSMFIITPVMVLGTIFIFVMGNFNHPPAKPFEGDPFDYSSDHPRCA", "T1 sequence (P02714 whole entry)": "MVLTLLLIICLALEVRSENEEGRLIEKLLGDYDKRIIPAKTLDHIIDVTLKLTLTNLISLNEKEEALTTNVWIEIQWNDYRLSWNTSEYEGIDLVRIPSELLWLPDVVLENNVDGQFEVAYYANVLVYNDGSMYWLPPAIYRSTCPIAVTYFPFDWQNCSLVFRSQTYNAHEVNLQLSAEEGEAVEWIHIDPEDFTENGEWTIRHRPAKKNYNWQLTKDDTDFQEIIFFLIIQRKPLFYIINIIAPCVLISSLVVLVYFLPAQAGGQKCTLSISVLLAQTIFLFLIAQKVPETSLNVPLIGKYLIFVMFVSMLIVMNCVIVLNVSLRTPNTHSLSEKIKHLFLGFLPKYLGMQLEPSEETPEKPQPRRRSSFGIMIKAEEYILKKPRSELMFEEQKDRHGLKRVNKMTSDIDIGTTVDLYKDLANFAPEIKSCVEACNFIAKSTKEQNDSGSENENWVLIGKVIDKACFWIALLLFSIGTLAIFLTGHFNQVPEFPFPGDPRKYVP", "experiment": "In vitro ability to inhibit the binding of [125I]-alpha-bungarotoxin to nicotinic acetylcholine receptor on membranes prepared from the electric organs of Torpedo californica", "format": "tissue-based, Tetronarce californica, Electric organ", "conditions": "not given", "outline": "(§1)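 Torpedo californica electric-organ membranes (ca. 1.0 pmol α-toxin sites) in 10 mM sodium phosphate pH 7.4 with 1.0 mM EDTA and 1.0 mM EGTA. Analogue in DMSO reacted 2 or 16 h at 23 °C, then 2-5-fold molar excess [125I]-α-bungarotoxin for 60 min. Duplicate aliquots filtered on DE81, washed, gamma-counted. Apparent EC50 is 50% inhibition of specific binding.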", "units": {"EC50": "µM"}, "values": [
      {"molecule": "COc1cc2c3cc1Oc1cc(ccc1O)C[C@@H]1c4c(cc(OC)c(O)c4Oc4ccc(cc4)C[C@@H]3N(C)CC2)CC[N+]1(C)C", "EC50": 3200}
    ]},
    {"biological_target": "T1, Acetylcholine receptor", "experiment": "In vitro inhibition of [125I]alpha-bungarotoxin binding to nicotinic acetylcholine receptor of Torpedo californica electric organ membranes", "format": "tissue-based, Tetronarce californica", "conditions": "not given", "outline": "as §1", "units": {"EC50": "µM"}, "values": [
      {"molecule": "C=C(CO)[C@H]1C[C@H](O)[C@@]23O[C@@H]2[C@@H](C[C@]2(C)O[C@H]2C2=CC(C)=C(O2)[C@@H]1OC(C)=O)OC3=O", "EC50": 25.7},
      {"molecule": "C=C(C)[C@H]1C[C@H](OC(C)=O)C2=C[C@@H](C[C@]3(C)O[C@H]3C3=CC(C)=C(O3)[C@@H]1OC(C)=O)OC2=O", "EC50": 14.5},
      {"molecule": "C=C(CO)[C@H]1C[C@H](OC(C)=O)[C@@]23O[C@@H]2[C@@H](C[C@]2(C)O[C@H]2C2=CC(C)=C(O2)[C@@H]1OC(C)=O)OC3=O", "EC50": 2.09},
      {"molecule": "C=C(C)[C@@H]1CC2=C(CO)C=C(O2)[C@@H]2O[C@@]2(C)C[C@H]2OC(=O)[C@@]3(O[C@H]23)[C@@H](OC(C)=O)C1", "EC50": 44.7},
      {"molecule": "CC(=O)O[C@H]1C[C@H](C2(C)CO2)[C@@H](OC(C)=O)C2=C(C)C=C(O2)[C@@H]2O[C@@]2(C)C[C@@H]2C=C1C(=O)O2", "note": "(stereo partly drawn)", "EC50": 12},
      {"molecule": "C=C(C)[C@@H]1CC2=C(C(=O)OC)C=C(O2)[C@@H]2O[C@@]2(C)C[C@@H]2C=C(C(=O)O2)[C@@H](OC(C)=O)C1", "note": "[ACETOXYPUKALIDE]", "EC50": 91.2},
      {"molecule": "C=C(C=O)[C@@H]1CC2=C(C(=O)OC)C=C(O2)[C@@H]2O[C@@]2(C)C[C@H]2OC(=O)[C@@]3(O[C@H]23)[C@@H](OC(C)=O)C1", "EC50": 105},
      {"molecule": "C=C(C)[C@@H]1CC2=C(C=O)C=C(O2)[C@@H]2O[C@@]2(C)C[C@@H]2C=C(C(=O)O2)[C@@H](OC(C)=O)C1", "note": "[DEOXYLOPHOTOXIN]", "EC50": 115},
      {"molecule": "C=C(CO)[C@H]1C[C@H](OC(C)=O)[C@@]23O[C@@H]2[C@@H](CC2(C)O[C@H]2C2=CC(C)=C(O2)[C@@H]1O)OC3=O", "note": "(single isomer, unassigned)", "EC50": 81.3},
      {"molecule": "C=C(C)[C@@H]1CC2=C(C(=O)OC)C=C(O2)[C@@H]2O[C@@]2(C)C[C@H]2OC(=O)[C@@]3(O[C@H]23)[C@@H](OC(C)=O)C1", "EC50": 126},
      {"molecule": "C=C(C(=O)OC)[C@H]1C[C@H](OC(C)=O)C2=C[C@@H](C[C@]3(C)O[C@H]3C3=CC(C)=C(O3)[C@@H]1OC(C)=O)OC2=O", "EC50": 7.41},
      {"molecule": "CC(=O)O[C@H]1C[C@H](C2(C)CO2)[C@@H](OC(C)=O)C2=C(C)C=C(O2)[C@@H]2O[C@@]2(C)C[C@H]2OC(=O)[C@@]13O[C@H]23", "note": "(stereo partly drawn)", "EC50": 25.1}
    ]},
    {"biological_target": "Acetylcholine receptor (Torpedo californica) (UniProt P02710+P02712+P02718+P02714)", "experiment": "In vitro ability to inhibit the binding of [125I]alpha-bungarotoxin to nicotinic acetylcholine receptor on membranes prepared from the electric organs of Torpedo californica; Not active", "conditions": "Tetronarce californica", "outline": "as §1", "values": [
      {"molecule": "C=C(C(=O)OC)[C@H]1CC2O[C@@](O)(/C(C)=C\\C(=O)/C=C(/C)C[C@H]3OC(=O)[C@@]24O[C@H]34)[C@@H]1OC(C)=O", "Log EC50": "inactive"},
      {"molecule": "C=C(C)[C@H]1C[C@H](OC(C)=O)[C@@]23O[C@@H]2[C@@H](C[C@](C)(O)/C=C2/C=C(C=O)C(OCC)(C1)O2)OC3=O", "Log EC50": "inactive"},
      {"molecule": "C=C(CO)[C@H]1C[C@H](O)[C@@]23O[C@@H]2[C@@H](CC2(C)O[C@H]2C2=CC(C)=C(O2)[C@@H]1OC(C)=O)OC3O", "note": "(single isomer, unassigned)", "Log EC50": "inactive"},
      {"molecule": "C=C(C)[C@H]1CC2O[C@@](O)(/C(C)=C\\C(=O)/C=C(/C)C[C@H]3OC(=O)[C@@]24O[C@H]34)[C@@H]1OC(C)=O", "Log EC50": "inactive"},
      {"molecule": "C=C(C)[C@H]1CCC2=C[C@@H](C/C(C)=C/C3=CC(C(=O)OC)=C(C1)O3)OC2=O", "Log EC50": "inactive"},
      {"molecule": "COC(=O)c1cc2oc1C[C@@H](C(C)C)CCC1C[C@@H](C[C@](C)(O)C2)OC1=O", "Log EC50": "inactive"},
      {"molecule": "C=C(C)[C@H]1CCC2=C[C@@H](C[C@]3(C)O[C@H]3C3=CC(C(=O)OC)=C(C1)O3)OC2=O", "Log EC50": "inactive"},
      {"molecule": "C=C(C)[C@H]1CCC2=C[C@@H](C[C@]3(C)O[C@H]3C3=CC(C=O)=C(C1)O3)OC2=O", "Log EC50": "inactive"},
      {"molecule": "C=C(CO)[C@H]1C[C@H](OC(C)=O)[C@@]23O[C@@H]2[C@@H](CC2(C)O[C@H]2C2=CC(C)=C(O2)[C@@H]1OC(C)=O)OC3O", "note": "(single isomer, unassigned)", "Log EC50": "inactive"}
    ]},
    {"biological_target": "T1, Acetylcholine receptor", "experiment": "In vitro ability to inhibit the binding of [125I]alpha-bungarotoxin to Nicotinic acetylcholine receptor on membranes prepared from the electric organs of Torpedo californica", "format": "tissue-based, Tetronarce californica, Electric organ", "conditions": "not given", "outline": "as §1", "values": [
      {"molecule": "C=C(C=O)[C@H]1C[C@H](OC(C)=O)[C@@]23O[C@@H]2[C@@H](C[C@]2(C)O[C@H]2C2=CC(C)=C(O2)[C@@H]1OC(C)=O)OC3=O", "EC50": "2.88 µM and 9.33 µM"}
    ]}
  ]
}
